Test results published in ChEMBL document CHEMBL4043093, “2-Oxo-3, 4-dihydropyrimido[4, 5-d]pyrimidinyl derivatives as new irreversible pan fibroblast growth factor receptor (FGFR) inhibitors” (Eur J Med Chem, 2017).

Experiments:
[1] = test system: Epidermal growth factor receptor (Homo sapiens), P00533 [UNDEFINED MUTATION]; assay: Inhibition of human partial length EGFR L747-E749del/A750P mutant expressed in Escherichia coli BL21 assessed as residual activity at 1000 nM after 30 mins by Kinomescan method relative to control
Epidermal growth factor receptor (Homo sapiens), P00533 [UNDEFINED MUTATION], sequence (P00533 whole entry, looked up, stated change not applied): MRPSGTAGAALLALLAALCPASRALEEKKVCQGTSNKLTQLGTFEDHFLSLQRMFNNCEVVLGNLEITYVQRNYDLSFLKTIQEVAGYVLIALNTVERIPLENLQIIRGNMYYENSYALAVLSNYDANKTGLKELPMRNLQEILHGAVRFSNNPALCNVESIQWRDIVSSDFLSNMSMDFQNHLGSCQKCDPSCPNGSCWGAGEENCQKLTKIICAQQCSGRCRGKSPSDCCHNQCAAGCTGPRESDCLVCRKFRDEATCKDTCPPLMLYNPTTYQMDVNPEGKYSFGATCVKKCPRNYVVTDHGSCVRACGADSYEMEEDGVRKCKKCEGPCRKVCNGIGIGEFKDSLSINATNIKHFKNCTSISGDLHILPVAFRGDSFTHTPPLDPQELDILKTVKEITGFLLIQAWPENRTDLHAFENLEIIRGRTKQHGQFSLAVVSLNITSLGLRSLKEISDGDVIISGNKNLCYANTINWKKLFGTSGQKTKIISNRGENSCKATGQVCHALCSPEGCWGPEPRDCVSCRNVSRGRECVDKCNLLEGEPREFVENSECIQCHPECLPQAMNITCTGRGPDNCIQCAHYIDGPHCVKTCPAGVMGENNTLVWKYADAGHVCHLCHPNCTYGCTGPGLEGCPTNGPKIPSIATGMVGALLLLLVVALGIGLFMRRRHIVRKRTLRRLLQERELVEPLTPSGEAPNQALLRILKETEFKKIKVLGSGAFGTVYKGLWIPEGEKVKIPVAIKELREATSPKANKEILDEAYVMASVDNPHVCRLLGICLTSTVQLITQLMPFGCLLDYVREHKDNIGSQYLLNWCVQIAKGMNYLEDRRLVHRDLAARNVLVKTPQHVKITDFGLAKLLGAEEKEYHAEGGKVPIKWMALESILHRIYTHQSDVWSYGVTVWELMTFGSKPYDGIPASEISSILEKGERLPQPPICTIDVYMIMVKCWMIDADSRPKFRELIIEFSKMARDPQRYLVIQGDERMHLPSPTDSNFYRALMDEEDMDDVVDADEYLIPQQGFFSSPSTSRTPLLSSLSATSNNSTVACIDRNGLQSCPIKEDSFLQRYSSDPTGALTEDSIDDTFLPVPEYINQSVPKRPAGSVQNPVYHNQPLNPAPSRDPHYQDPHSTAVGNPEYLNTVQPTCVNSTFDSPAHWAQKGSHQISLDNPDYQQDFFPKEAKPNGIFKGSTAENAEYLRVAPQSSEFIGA
How it was run: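 KINOMEscan binding panel of 456 kinases, with the test compound at a single concentration of 1 µM. Read-out is Percent Control.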

[2] = target: Interleukin-1 receptor-associated kinase 4 (Homo sapiens) (UniProt Q9NWZ3); assay: Inhibition of wild-type human partial length IRAK4 (M1 to S460 residues) expressed in HEK293 cells assessed as residual activity at 1000 nM after 30 mins by Kinomescan method relative to control; type: cell-based
[3] = test system: Proto-oncogene tyrosine-protein kinase receptor Ret (Homo sapiens), P07949 [V804L]; assay: Inhibition of human partial length RET V804L mutant (E713 to D1014 residues) expressed in Escherichia coli BL21 assessed as residual activity at 1000 nM after 30 mins by Kinomescan method relative to control
How it was run: (§1)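 Single-point screen at a fixed 1 µM, run within a 456-kinase DiscoveRx KINOMEscan panel. Each kinase's read-out is Percent Control, i.e. signal relative to a control without compound. Hits were scored by a Percent Control < 35 cut-off, and an S(35) selectivity score was calculated across the non-mutant kinases.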

[4] = target: Bone morphogenetic protein receptor type-1A (Homo sapiens) (UniProt P36894); assay: Inhibition of wild-type human partial length BMPR1A (Q214 to I532 residues) expressed in Escherichia coli BL21 assessed as residual activity at 1000 nM after 30 mins by Kinomescan method relative to control
[5] = target: Myosin-IIIb (Homo sapiens) (UniProt Q8WXR4); assay: Inhibition of wild-type human partial length MYO3B (M1 to D357 residues) expressed in Escherichia coli BL21 assessed as residual activity at 1000 nM after 30 mins by Kinomescan method relative to control
[6] = target: Inhibitor of nuclear factor kappa-B kinase subunit beta (Homo sapiens) (UniProt O14920); assay: Inhibition of wild-type human full length IKK-beta (M1 to S756 residues) expressed in HEK293 cells assessed as residual activity at 1000 nM after 30 mins by Kinomescan method relative to control; type: cell-based
How it was run: (§2)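 Single-concentration screen at 1 µM across a 456-kinase KINOMEscan panel. The read-out is Percent Control for each kinase.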

[7] = target: Ankyrin repeat and protein kinase domain-containing protein 1 (Homo sapiens) (UniProt Q8NFD2); assay: Inhibition of wild-type human partial length ANKK1 (M1 to A305 residues) expressed in HEK293 cells assessed as residual activity at 1000 nM after 30 mins by Kinomescan method relative to control; type: cell-based
[8] = target: Dual specificity protein kinase CLK4 (Homo sapiens) (UniProt Q9HAZ1); assay: Inhibition of wild-type human partial length CLK4 (R135 to K481 residues) expressed in Escherichia coli BL21 assessed as residual activity at 1000 nM after 30 mins by Kinomescan method relative to control
[9] = target: STE20-like serine/threonine-protein kinase (Homo sapiens) (UniProt Q9H2G2); assay: Inhibition of wild-type human partial length SLK (S14 to A307 residues) expressed in Escherichia coli BL21 assessed as residual activity at 1000 nM after 30 mins by Kinomescan method relative to control
[10] = target: Bone morphogenetic protein receptor type-2 (Homo sapiens) (UniProt Q13873); assay: Inhibition of wild-type human partial length BMPR2 (R179 to Q526 residues) expressed in HEK293 cells assessed as residual activity at 1000 nM after 30 mins by Kinomescan method relative to control; type: cell-based
[11] = target: Wee1-like protein kinase 2 (Homo sapiens) (UniProt P0C1S8); assay: Inhibition of wild-type human partial length WEE2 (M204 to K492 residues) expressed in Escherichia coli BL21 assessed as residual activity at 1000 nM after 30 mins by Kinomescan method relative to control
[12] = target: Cyclin-dependent kinase 3 (Homo sapiens) (UniProt Q00526); assay: Inhibition of wild-type human full length CDK3 (M1 to H305 residues) expressed in Escherichia coli BL21 assessed as residual activity at 1000 nM after 30 mins by Kinomescan method relative to control; how it was run: as §1
[13] = target: Mitogen-activated protein kinase kinase kinase 3 (Homo sapiens) (UniProt Q99759); assay: Inhibition of wild-type human partial length MAP3K3 (E320 to Y626 residues) expressed in HEK293 cells assessed as residual activity at 1000 nM after 30 mins by Kinomescan method relative to control; type: cell-based
Mitogen-activated protein kinase kinase kinase 3 (Homo sapiens), sequence (Q99759 whole entry, the tested form may be a part): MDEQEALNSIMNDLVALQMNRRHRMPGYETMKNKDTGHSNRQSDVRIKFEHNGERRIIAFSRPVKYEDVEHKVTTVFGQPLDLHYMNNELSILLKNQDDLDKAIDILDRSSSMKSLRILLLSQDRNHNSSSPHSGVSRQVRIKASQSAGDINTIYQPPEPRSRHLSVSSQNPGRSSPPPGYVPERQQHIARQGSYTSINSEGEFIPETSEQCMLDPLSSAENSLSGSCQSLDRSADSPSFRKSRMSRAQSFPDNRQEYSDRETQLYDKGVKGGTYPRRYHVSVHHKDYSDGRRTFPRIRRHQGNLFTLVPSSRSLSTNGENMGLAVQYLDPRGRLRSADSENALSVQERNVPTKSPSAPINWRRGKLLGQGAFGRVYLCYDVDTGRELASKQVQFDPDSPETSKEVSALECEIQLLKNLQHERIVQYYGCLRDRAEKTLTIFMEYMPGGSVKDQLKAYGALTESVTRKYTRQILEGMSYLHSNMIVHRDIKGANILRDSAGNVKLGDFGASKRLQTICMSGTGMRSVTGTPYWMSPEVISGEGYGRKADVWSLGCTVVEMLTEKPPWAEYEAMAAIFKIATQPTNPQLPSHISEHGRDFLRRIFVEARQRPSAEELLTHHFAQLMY

[14] = test system: Tyrosine-protein kinase ABL1 (Homo sapiens), P00519 [Y253F]; assay: Inhibition of human phosphorylated ABL1 Y253F mutant (S229 to K512 residues) expressed in HEK293 cells assessed as residual activity at 1000 nM after 30 mins by Kinomescan method relative to control; type: cell-based; how it was run: as §1
[15] = target: Serine/threonine-protein kinase PAK 1 (Homo sapiens) (UniProt Q13153); assay: Inhibition of wild-type human partial length PAK1 (S149 to H545 residues) expressed in Escherichia coli BL21 assessed as residual activity at 1000 nM after 30 mins by Kinomescan method relative to control
[16] = target: Serine/threonine-protein kinase pim-2 (Homo sapiens) (UniProt Q9P1W9); assay: Inhibition of wild-type human partial length PIM2 (M1 to E291 residues) expressed in Escherichia coli BL21 assessed as residual activity at 1000 nM after 30 mins by Kinomescan method relative to control
Serine/threonine-protein kinase pim-2 (Homo sapiens), sequence (Q9P1W9 whole entry, looked up, the tested form may be a part): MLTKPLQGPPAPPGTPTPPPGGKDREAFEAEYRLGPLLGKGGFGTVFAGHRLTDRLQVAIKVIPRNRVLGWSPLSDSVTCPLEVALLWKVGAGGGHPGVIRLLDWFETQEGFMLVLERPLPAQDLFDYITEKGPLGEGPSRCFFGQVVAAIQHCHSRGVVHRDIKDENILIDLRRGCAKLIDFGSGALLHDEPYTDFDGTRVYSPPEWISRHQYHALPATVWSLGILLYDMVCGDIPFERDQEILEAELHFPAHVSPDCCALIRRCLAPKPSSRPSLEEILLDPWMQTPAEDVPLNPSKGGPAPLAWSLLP

[17] = target: Tyrosine-protein kinase receptor Tie-1 (Homo sapiens) (UniProt P35590); assay: Inhibition of wild-type human partial length TIE1 (T819 to A1138 residues) expressed in Escherichia coli BL21 assessed as residual activity at 1000 nM after 30 mins by Kinomescan method relative to control
Tyrosine-protein kinase receptor Tie-1 (Homo sapiens), sequence (P35590 whole entry, the tested form may be a part): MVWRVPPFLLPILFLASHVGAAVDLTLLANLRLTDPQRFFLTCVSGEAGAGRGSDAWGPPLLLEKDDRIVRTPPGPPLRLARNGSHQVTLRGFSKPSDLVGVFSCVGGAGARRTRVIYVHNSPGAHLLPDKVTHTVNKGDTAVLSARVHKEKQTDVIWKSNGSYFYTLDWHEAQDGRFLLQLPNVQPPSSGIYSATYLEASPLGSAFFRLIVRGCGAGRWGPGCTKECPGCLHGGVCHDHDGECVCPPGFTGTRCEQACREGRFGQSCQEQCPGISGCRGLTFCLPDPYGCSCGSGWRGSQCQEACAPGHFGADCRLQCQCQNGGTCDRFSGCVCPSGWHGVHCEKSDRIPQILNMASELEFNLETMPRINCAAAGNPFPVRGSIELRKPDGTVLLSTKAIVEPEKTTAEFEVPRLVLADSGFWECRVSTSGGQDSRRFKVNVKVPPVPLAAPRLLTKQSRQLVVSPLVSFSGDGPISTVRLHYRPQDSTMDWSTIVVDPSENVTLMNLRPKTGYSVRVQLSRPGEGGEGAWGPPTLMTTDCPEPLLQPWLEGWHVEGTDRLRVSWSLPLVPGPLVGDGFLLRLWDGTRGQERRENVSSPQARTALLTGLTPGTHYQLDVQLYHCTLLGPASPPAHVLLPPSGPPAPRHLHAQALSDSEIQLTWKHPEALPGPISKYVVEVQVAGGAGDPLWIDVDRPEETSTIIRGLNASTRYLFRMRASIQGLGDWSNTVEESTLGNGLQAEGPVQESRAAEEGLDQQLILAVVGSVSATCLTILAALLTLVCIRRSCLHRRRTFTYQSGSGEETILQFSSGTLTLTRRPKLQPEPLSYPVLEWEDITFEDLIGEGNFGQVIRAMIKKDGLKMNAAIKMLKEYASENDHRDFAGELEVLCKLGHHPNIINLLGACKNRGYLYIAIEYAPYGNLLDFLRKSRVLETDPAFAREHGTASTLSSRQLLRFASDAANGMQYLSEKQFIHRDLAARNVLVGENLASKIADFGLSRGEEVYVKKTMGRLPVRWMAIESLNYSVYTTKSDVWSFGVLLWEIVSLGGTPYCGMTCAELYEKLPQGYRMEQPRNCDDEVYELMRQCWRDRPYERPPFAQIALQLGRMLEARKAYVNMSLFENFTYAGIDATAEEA

[18] = target: Serine/threonine-protein kinase 26 (Homo sapiens) (UniProt Q9P289); assay: Inhibition of wild-type human full length MST4 (M1 to P416 residues) expressed in HEK293 cells assessed as residual activity at 1000 nM after 30 mins by Kinomescan method relative to control; type: cell-based; how it was run: as §2
[19] = target: Fibroblast growth factor receptor 2 (Homo sapiens, UniProt P21802); assay: Inhibition of human recombinant cytoplasmic His-tagged FGFR2 (403 to 822 residues) expressed in baculovirus using Tyr-4 peptide after 1 hr by FRET-based Z'-Lyte assay
Fibroblast growth factor receptor 2, sequence (P21802 whole entry, the tested form may be a part): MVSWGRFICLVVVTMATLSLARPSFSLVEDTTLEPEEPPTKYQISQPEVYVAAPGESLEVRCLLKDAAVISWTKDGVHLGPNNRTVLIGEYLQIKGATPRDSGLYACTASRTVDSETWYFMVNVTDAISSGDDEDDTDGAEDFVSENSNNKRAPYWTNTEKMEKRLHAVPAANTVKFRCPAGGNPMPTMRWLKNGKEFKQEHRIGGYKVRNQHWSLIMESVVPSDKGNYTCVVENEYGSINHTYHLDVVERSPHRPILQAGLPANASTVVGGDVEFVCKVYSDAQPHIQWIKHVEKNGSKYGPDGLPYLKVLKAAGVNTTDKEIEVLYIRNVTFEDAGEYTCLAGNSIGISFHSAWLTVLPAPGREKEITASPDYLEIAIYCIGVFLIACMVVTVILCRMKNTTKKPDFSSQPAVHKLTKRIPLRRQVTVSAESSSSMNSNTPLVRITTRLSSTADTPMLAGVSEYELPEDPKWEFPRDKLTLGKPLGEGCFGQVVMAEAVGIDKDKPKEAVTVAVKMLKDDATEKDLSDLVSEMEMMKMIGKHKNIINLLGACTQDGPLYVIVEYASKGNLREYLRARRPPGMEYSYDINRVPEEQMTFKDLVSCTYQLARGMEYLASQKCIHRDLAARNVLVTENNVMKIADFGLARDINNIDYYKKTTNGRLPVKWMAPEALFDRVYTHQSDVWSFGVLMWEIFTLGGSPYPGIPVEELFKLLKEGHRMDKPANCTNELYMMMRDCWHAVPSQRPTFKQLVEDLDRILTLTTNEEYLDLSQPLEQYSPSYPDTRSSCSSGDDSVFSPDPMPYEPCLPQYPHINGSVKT

[20] = target: Activin receptor type-1B (Homo sapiens) (UniProt P36896); assay: Inhibition of wild-type human ACVR1B (S187 to I505 residues) expressed in Escherichia coli BL21 assessed as residual activity at 1000 nM after 30 mins by Kinomescan method relative to control; how it was run: as §1
[21] = target: Tyrosine-protein kinase receptor UFO (Homo sapiens) (UniProt P30530); assay: Inhibition of wild-type human partial length AXL (R497 to Y821 residues) expressed in Escherichia coli BL21 assessed as residual activity at 1000 nM after 30 mins by Kinomescan method relative to control
Tyrosine-protein kinase receptor UFO (Homo sapiens), sequence (P30530 whole entry, the tested form may be a part): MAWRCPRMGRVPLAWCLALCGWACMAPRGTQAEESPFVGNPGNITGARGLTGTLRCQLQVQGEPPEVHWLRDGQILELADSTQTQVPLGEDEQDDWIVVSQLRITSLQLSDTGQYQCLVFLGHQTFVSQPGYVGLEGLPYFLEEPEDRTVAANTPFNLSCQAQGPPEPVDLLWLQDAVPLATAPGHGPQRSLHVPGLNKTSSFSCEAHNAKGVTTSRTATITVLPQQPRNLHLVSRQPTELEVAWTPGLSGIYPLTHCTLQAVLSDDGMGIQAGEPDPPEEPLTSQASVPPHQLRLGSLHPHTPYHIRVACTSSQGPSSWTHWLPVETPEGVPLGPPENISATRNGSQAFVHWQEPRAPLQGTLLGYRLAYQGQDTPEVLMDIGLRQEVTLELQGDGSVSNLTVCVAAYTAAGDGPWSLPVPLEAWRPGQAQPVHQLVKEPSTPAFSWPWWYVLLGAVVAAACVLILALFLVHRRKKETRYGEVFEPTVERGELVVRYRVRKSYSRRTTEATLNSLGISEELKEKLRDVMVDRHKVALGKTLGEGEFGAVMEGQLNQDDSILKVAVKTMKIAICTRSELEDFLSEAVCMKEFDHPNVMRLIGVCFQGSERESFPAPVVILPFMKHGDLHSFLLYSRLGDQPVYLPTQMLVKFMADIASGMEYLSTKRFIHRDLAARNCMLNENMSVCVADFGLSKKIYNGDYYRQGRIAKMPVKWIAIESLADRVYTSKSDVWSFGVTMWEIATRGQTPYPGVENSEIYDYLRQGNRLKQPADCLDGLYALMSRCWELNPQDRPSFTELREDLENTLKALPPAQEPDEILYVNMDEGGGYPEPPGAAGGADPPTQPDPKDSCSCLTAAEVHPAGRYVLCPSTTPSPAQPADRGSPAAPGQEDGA

COc1cc(OC)c(Cl)c(N2Cc3cnc(Nc4ccc(F)cc4)nc3N(C3CCN(C(=O)/C=C/CN(C)C)CC3)C2=O)c1Cl
Activity [1]: 96% | Activity [2]: 100% | Activity [3]: 94% | Activity [4]: 100% | Activity [5]: 100% | Activity [6]: 100% | Activity [7]: 96% | Activity [8]: 93% | Activity [9]: 100% | Activity [10]: 96% | Activity [11]: 99% | Activity [12]: 97% | Activity [13]: 1.9% | Activity [14]: 38% | Activity [15]: 100% | Activity [16]: 83% | Activity [17]: 19% | Activity [18]: 69% | IC50 [19]: 1.45 nM | Activity [20]: 100% | Activity [21]: 92%
